Results from ChEMBL document CHEMBL3351561, “Discovery of 9-(1-anilinoethyl)-2-morpholino-4-oxo-pyrido[1,2-a]pyrimidine-7-carboxamides as PI3Kβ/δ inhibitors for the treatment of PTEN-deficient tumours” (Bioorg Med Chem Lett, 2014).
In brackets after ≈: the same amount, converted by molar mass.

Experiments:
[1] = Total plasma concentration in SCID mouse xenografted with PTEN-null human PC3 cells at 100 mg/kg, po measured after 8 hrs; format: ADME, organism-based, PC-3; parameters: dose 100 mg/kg, route oral
Procedure, shortened: (§1)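 Total plasma concentration was measured in SCID mice carrying PC3 xenografts after a single oral dose given as a suspension (50, 100 or 200 mg/kg). Samples were taken at 0.5 to 8 h.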

Mus musculus [2] = assay: Inhibition of Akt phosphorylation in SCID mouse xenografted with PTEN-null human PC3 cells at 100 mg/kg, po measured after 1 hr; format: functional; details: PC-3, 1 h
Procedure, shortened: (§2)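 SCID mice carrying PTEN-null PC3 prostate xenografts received a single oral dose as a suspension (50, 100 or 200 mg/kg).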

Mus musculus [3] = assay: Inhibition of Akt phosphorylation in SCID mouse xenografted with PTEN-null human PC3 cells at 100 mg/kg, po measured after 8 hrs; format: functional; details: PC-3, 8 h; procedure, shortened: as §2
[4] = Ratio of total plasma concentration in PTEN-null human PC3 cells xenografted in SCID mouse at 100 mg/kg, po single dose at 4 hrs to IC50 for PI3Kbeta in human MAD-MB-468 cells; parameters: species or system PC-3
[5] = Ratio of total plasma concentration in PTEN-null human PC3 cells xenografted in SCID mouse at 100 mg/kg, po single dose at 1 hrs to IC50 for PI3Kbeta in human MAD-MB-468 cells; parameters: species or system PC-3
[6] = Ratio of total plasma concentration in PTEN-null human PC3 cells xenografted in SCID mouse at 100 mg/kg, po single dose at 8 hrs to IC50 for PI3Kbeta in human MAD-MB-468 cells; parameters: species or system PC-3
[7] = molecular target: T1, Phosphatidylinositol 4,5-bisphosphate 3-kinase catalytic subunit beta isoform (Homo sapiens, UniProt P42338); assay: Inhibition of PI3Kbeta in human MAD-MB-468 cells assessed as inhibition of Ser473 Akt phosphorylation by cellular potency assay
T1 sequence (P42338 whole entry, canonical isoform): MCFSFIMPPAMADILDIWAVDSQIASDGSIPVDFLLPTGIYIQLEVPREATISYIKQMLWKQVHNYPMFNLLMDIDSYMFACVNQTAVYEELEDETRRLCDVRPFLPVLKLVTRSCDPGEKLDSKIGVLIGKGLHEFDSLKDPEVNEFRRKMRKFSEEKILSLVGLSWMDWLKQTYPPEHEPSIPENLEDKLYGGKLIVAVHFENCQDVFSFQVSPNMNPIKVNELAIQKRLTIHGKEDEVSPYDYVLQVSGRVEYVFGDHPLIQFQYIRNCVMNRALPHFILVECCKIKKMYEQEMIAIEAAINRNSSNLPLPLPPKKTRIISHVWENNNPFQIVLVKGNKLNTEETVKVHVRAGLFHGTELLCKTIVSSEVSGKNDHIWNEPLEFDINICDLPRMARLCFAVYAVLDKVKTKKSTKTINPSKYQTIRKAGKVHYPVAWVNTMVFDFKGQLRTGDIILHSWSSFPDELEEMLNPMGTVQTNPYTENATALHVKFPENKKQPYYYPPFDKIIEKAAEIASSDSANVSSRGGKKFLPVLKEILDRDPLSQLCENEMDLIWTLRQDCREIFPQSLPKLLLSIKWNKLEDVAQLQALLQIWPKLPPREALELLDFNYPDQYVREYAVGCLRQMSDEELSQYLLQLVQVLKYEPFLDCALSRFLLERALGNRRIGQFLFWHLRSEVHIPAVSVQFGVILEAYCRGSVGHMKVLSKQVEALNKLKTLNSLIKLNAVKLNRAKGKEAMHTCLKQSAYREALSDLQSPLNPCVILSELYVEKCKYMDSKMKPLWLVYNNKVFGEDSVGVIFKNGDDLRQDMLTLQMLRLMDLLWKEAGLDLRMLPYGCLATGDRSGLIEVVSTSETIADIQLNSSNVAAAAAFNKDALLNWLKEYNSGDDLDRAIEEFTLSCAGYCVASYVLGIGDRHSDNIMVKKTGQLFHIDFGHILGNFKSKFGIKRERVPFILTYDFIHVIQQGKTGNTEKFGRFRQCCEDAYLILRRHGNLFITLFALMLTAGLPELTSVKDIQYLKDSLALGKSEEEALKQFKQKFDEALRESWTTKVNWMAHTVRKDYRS

[8] = Apparent permeability from apical (pH 6.5) to […] of human Caco2 cells; format: ADME, cell-based; details: Caco-2, pH 6.5
[9] = Buffer/octanol partition coefficient, log D of the compound at pH 7.4 by shake flask method; format: physicochemical
Procedure, shortened: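 LogD at pH 7.4 was measured by shake-flask with a buffer/octanol volume ratio of 100:1.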

[10] = Intrinsic clearance in human hepatocytes measured per 10^6 cells; format: ADME, cell-based, Hepatocyte; details: read-out: CLH
Procedure, shortened: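 Intrinsic clearance was measured in human hepatocytes and is expressed in µL/min/10^6 cells.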

[11] = Solubility of the compound in phosphate buffer at pH 7.4; format: physicochemical
Procedure, shortened: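 Solubility was measured from solid material in phosphate buffer at pH 7.4.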

[12] = molecular target: T2, Phosphatidylinositol 4,5-bisphosphate 3-kinase catalytic subunit alpha isoform (Homo sapiens, UniProt P42336); assay: Inhibition of human recombinant PI3Kalpha assessed as depletion of ATP substrate by Ultra Glo luciferase assay
T2 sequence (P42336 whole entry, canonical isoform): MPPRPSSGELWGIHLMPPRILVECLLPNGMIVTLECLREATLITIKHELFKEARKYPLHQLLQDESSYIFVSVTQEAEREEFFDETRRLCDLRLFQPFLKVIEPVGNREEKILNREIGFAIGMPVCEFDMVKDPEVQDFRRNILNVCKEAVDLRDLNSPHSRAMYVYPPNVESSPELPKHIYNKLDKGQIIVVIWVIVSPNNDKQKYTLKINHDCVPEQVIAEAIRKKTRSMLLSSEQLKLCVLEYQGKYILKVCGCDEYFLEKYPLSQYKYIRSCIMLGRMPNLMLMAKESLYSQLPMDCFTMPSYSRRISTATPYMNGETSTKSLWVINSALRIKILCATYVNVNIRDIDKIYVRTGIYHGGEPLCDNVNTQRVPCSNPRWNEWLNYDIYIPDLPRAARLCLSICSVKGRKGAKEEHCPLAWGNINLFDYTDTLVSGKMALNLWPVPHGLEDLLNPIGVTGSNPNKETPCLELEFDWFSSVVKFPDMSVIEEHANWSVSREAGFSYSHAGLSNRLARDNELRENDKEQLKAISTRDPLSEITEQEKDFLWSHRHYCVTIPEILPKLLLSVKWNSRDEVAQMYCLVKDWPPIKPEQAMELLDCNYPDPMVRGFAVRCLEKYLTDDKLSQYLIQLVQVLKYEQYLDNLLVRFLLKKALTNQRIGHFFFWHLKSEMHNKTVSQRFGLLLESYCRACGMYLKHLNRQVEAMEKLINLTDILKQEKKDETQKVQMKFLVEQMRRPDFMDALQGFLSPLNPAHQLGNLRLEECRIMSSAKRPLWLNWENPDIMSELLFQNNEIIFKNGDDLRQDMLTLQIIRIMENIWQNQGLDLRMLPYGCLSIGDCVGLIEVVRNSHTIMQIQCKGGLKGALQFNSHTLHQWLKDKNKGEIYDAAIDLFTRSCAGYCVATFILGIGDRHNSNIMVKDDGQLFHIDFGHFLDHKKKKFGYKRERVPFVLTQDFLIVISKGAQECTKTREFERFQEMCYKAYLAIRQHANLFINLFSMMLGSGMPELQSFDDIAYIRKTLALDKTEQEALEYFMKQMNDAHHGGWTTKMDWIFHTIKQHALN
Procedure, shortened: (§3)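 Enzyme IC50s are reported as the geometric mean of 3 or more values.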

[13] = molecular target: T1, Phosphatidylinositol 4,5-bisphosphate 3-kinase catalytic subunit beta isoform; assay: Inhibition of human recombinant PI3Kbeta assessed as depletion of ATP substrate by Ultra Glo luciferase assay; procedure, shortened: as §3
[14] = molecular target: Phosphatidylinositol 4,5-bisphosphate 3-kinase catalytic subunit gamma isoform (Homo sapiens, UniProt P48736); assay: Inhibition of human recombinant PI3Kgamma assessed as depletion of ATP substrate by Ultra Glo luciferase assay; procedure, shortened: as §3
Phosphatidylinositol 4,5-bisphosphate 3-kinase catalytic subunit gamma isoform, sequence (P48736 whole entry, canonical isoform): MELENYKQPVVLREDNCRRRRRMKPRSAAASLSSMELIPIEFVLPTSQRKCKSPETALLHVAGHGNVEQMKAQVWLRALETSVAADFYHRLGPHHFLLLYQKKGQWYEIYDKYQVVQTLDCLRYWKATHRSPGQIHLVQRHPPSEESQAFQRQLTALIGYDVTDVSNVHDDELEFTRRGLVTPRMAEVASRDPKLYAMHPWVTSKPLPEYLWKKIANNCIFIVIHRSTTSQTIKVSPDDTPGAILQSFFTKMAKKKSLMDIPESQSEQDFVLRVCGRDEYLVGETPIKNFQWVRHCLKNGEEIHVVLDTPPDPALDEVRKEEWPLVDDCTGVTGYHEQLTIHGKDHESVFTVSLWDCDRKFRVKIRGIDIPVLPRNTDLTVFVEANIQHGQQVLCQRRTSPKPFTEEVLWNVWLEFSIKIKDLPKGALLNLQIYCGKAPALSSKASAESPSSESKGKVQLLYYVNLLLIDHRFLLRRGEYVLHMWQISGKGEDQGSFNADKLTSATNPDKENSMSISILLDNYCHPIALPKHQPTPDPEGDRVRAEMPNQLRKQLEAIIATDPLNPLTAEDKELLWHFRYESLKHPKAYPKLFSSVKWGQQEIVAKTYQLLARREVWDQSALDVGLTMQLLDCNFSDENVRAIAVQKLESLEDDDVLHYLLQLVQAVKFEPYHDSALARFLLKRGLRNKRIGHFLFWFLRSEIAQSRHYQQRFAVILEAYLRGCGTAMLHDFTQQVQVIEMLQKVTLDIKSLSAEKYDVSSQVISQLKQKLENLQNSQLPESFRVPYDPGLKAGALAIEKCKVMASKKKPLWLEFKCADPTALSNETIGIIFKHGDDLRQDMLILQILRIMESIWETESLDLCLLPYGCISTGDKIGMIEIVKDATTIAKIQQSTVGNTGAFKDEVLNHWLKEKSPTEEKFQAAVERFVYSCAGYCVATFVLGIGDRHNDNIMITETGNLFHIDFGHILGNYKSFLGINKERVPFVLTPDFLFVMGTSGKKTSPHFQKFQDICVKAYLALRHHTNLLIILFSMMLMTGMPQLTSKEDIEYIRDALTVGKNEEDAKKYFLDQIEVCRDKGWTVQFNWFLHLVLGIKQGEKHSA

[15] = molecular target: T3, Phosphatidylinositol 4,5-bisphosphate 3-kinase catalytic subunit delta isoform (Homo sapiens, UniProt O00329); assay: Inhibition of human recombinant PI3Kdelta assessed as depletion of ATP substrate by Ultra Glo luciferase assay; procedure, shortened: as §3
T3 sequence (O00329 whole entry): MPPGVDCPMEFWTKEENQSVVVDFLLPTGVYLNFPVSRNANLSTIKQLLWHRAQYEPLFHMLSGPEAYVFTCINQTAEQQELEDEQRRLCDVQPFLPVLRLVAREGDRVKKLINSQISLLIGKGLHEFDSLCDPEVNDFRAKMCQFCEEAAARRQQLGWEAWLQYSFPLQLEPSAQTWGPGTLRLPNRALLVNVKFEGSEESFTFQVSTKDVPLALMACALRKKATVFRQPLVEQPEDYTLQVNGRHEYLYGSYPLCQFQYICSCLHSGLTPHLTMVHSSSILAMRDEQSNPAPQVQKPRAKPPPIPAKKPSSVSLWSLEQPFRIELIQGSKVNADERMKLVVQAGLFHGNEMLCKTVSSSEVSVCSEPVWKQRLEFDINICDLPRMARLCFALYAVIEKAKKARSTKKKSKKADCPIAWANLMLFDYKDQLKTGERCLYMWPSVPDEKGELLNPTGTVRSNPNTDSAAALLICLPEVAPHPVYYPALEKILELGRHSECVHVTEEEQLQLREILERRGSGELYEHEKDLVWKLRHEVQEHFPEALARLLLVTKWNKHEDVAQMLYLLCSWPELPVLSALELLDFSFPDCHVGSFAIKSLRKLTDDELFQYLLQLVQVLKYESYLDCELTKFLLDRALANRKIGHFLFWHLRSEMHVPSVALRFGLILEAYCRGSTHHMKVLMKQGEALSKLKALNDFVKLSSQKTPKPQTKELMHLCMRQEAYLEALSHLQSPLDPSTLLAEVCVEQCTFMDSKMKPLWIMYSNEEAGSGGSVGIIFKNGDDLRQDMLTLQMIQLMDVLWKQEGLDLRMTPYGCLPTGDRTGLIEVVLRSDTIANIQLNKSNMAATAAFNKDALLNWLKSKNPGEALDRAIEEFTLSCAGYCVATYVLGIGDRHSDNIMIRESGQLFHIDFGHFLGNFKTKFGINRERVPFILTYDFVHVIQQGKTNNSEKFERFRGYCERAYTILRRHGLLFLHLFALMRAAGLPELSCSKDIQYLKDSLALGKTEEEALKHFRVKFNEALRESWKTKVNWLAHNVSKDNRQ

[16] = molecular target: T2, Phosphatidylinositol 4,5-bisphosphate 3-kinase catalytic subunit alpha isoform; assay: Inhibition of PI3Kalpha in human BT474 cells assessed as inhibition of […] Akt phosphorylation after 2 hrs by fluorescence assay; format: cell-based, BT-474
Procedure, shortened: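 BT474 cells were seeded in DMEM with 10% FCS and 1% glutamine and left to adhere overnight, then treated with compound in DMSO for 2 h at 37 °C and 5% CO2. Cells were lysed with a phosphatase/protease-inhibitor buffer. Lysate was captured on anti-total-Akt plates, probed with anti-phospho-Akt Thr308 and an HRP secondary, and read by fluorescence (ex 325/em 420 nm). Values are the geometric mean of ≥2 determinations.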

[17] = Fraction unbound in mouse plasma; format: ADME, cell-free
Procedure, shortened: (§4)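 Protein binding was measured in nude mouse plasma and in human plasma and is expressed as fraction unbound (%).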

[18] = Fraction unbound in human plasma; format: ADME, cell-free; procedure, shortened: as §4
[19] = Clearance in mouse plasma at 5 umol/kg, iv and 30 umol/kg, po; format: ADME, organism-based
Procedure, shortened: (§5)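 […] mice were dosed at 5 µmol/kg i.v. and 30 µmol/kg p.o. Clearance is given in mL/min/kg and oral bioavailability in %.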

[20] = Bioavailability in mouse plasma at 5 umol/kg, iv and 30 umol/kg, po; format: ADME, organism-based; procedure, shortened: as §5
Mus musculus [21] = assay: Inhibition of Akt phosphorylation in SCID mouse xenografted with PTEN-null human PC3 cells at 100 mg/kg, po measured after 4 hrs; format: functional; details: PC-3, 4 h; procedure, shortened: as §2
[22] = Total plasma concentration in SCID mouse xenografted with PTEN-null human PC3 cells at 100 mg/kg, po measured after 4 hrs; format: ADME, organism-based, PC-3; parameters: dose 100 mg/kg, route oral; procedure, shortened: as §1
[23] = Total plasma concentration in SCID mouse xenografted with PTEN-null human PC3 cells at 100 mg/kg, po measured after 1 hr; format: ADME, organism-based, PC-3; parameters: dose 100 mg/kg, route oral; procedure, shortened: as §1

concentration at 8 h [1]: 2.6 µM
IC50 [7]: 3 nM
Papp A→B [8]: 50 ×10⁻⁶ cm/s
logD [9]: 3
hepatocyte CLint [10]: 11 µL/min/1e6 cells
solubility [11]: 15 µM (≈ 6.86 µg/mL)
IC50 [12]: 75 nM
IC50 [13]: 5 nM
IC50 [14]: 510 nM
IC50 [15]: 32 nM
IC50 [16]: 1200 nM
fraction unbound [17]: 0.047
fraction unbound [18]: 0.12
clearance [19]: 82 mL/min/kg
bioavailability [20]: 31%
concentration at 4 h [22]: 6.8 µM
concentration at 1 h [23]: 13 µM
SMILES: C[C@@H](Nc1cc(F)cc(F)c1)c1cc(C(=O)N(C)C)cn2c(=O)cc(N3CCOCC3)nc12
inhibition in vivo at 100 mg/kg (Mus musculus [2]): 92%
inhibition in vivo at 100 mg/kg (Mus musculus [3]): 56%
Ratio [4]: 106
Ratio [5]: 204
Ratio [6]: 41
inhibition in vivo at 100 mg/kg (Mus musculus [21]): 80%
